Results taken from ChEMBL document CHEMBL1155278, “3,4-Diaryl-isoxazoles and -imidazoles as potent dual inhibitors of p38alpha mitogen activated protein kinase and casein kinase 1delta” (J Med Chem, 2009).

Assays:
[1] = molecular target: Mitogen-activated protein kinase 11 (Homo sapiens) (UniProt Q15759); experiment: Inhibition of p38beta at 0.1 uM by Cherenkov counting
Outline: (§1)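 Single-concentration screen at 0.1 μM in a 76-kinase panel. ATP for each kinase was set near its Km for ATP. Residual activity is given as a percentage of control assays without compound, mean of n = 3 ± SD.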

[2] = molecular target: Tyrosine-protein kinase SYK (Homo sapiens) (UniProt P43405); experiment: Inhibition of SYK assessed as residual activity at 0.1 uM by Cherenkov counting relative to control in presence of 20 uM ATP; outline: as §1
[3] = molecular target: Rho-associated protein kinase 2 (Homo sapiens) (UniProt O75116); experiment: Inhibition of ROCK2 assessed as residual activity at 0.1 uM by Cherenkov counting relative to control in presence of 20 uM ATP; outline: as §1
Chain of Rho-associated protein kinase 2 (Homo sapiens) (O75116 whole entry, looked up): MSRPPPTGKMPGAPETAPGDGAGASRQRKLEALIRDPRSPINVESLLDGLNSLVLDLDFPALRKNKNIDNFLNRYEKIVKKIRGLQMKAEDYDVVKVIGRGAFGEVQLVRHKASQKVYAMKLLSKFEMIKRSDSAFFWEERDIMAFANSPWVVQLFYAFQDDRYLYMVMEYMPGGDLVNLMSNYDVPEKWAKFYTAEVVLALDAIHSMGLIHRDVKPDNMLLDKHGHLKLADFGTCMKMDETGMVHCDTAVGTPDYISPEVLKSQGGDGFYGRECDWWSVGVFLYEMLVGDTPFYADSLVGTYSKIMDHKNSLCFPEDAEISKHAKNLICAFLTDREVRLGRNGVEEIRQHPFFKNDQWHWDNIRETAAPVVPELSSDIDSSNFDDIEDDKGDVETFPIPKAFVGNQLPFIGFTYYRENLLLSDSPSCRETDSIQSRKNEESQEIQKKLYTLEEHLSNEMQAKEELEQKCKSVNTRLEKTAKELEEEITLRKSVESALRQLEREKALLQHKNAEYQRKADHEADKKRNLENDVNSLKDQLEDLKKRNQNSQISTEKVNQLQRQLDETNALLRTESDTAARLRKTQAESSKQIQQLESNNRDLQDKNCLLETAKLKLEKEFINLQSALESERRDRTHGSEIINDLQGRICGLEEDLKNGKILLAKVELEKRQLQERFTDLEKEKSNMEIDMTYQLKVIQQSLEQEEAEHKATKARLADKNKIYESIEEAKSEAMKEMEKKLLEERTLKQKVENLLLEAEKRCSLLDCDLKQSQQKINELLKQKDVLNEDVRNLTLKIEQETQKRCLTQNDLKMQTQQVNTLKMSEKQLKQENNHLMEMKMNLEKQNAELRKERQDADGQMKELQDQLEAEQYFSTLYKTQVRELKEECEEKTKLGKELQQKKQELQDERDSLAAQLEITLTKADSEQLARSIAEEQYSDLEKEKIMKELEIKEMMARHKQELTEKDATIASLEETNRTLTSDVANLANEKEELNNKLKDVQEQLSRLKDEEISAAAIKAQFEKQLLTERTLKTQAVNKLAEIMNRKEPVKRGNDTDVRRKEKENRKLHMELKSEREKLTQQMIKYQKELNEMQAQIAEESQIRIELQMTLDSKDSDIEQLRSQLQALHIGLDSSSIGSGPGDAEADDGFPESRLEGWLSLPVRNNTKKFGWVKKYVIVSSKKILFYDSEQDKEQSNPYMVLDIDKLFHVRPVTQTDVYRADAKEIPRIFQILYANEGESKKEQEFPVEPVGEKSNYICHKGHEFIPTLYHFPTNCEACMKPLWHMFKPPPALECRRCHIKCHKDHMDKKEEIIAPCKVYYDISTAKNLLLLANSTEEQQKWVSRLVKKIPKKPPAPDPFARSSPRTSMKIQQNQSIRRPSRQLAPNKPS

[4] = molecular target: T1, Protein kinase C zeta type (Homo sapiens) (UniProt Q05513); experiment: Inhibition of PKCzeta assessed as residual activity at 0.1 uM by Cherenkov counting relative to control in presence of 5 uM ATP; outline: as §1
T1 sequence (whole entry): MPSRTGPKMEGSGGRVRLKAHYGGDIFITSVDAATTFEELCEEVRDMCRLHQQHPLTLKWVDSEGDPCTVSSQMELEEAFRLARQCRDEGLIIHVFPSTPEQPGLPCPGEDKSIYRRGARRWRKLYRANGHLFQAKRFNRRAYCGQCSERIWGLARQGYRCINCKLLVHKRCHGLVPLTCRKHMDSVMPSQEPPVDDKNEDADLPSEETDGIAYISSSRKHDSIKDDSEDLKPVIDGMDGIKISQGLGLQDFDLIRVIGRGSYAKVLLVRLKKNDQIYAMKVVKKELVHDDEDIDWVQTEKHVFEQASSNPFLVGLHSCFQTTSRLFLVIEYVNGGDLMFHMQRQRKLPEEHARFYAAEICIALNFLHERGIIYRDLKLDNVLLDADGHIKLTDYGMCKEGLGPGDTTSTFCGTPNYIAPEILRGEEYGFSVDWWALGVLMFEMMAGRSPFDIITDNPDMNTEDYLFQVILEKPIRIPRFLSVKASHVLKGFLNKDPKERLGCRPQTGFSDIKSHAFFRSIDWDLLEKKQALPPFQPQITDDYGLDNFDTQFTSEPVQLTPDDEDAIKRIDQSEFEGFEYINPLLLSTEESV

[5] = molecular target: Mitogen-activated protein kinase 1 (Homo sapiens) (UniProt P28482); experiment: Inhibition of ERK2 assessed as residual activity at 0.1 uM by Cherenkov counting relative to control
Outline: (§2)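 Single-concentration screen at 0.1 µM across a panel of 76 protein kinases. Each kinase was run at an ATP concentration approximating its ATP Km. Results are % mean residual activity versus control assays without compound (n = 3 ± SD).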

[6] = molecular target: Mitogen-activated protein kinase 14 (Homo sapiens, UniProt Q16539); experiment: Inhibition of p38alpha assessed as residual activity at 0.1 uM by Cherenkov counting relative to control; outline: as §1
Chain of Mitogen-activated protein kinase 14 (Q16539 whole entry): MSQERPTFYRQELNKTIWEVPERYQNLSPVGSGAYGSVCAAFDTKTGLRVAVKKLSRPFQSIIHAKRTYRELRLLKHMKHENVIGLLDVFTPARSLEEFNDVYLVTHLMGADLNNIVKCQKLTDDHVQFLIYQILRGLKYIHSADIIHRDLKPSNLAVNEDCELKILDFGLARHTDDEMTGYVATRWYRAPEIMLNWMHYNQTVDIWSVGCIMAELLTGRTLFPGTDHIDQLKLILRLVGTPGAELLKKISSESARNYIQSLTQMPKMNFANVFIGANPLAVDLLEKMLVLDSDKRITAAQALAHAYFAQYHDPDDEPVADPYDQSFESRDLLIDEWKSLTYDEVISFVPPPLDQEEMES

[7] = molecular target: Ephrin type-B receptor 3 (Homo sapiens) (UniProt P54753); experiment: Inhibition of EPHB3 assessed as residual activity at 0.1 uM by Cherenkov counting relative to control; outline: as §2
[8] = molecular target: Serine/threonine-protein kinase N2 (Homo sapiens) (UniProt Q16513); experiment: Inhibition of PRK2 assessed as residual activity at 0.1 uM by Cherenkov counting relative to control in presence of 5 uM ATP; outline: as §1
[9] = molecular target: T2, Serine/threonine-protein kinase Chk1 (Homo sapiens) (UniProt O14757); experiment: Inhibition of CHK1 assessed as residual activity at 0.1 uM by Cherenkov counting relative to control in presence of 20 uM ATP; outline: as §2
T2 sequence (whole entry): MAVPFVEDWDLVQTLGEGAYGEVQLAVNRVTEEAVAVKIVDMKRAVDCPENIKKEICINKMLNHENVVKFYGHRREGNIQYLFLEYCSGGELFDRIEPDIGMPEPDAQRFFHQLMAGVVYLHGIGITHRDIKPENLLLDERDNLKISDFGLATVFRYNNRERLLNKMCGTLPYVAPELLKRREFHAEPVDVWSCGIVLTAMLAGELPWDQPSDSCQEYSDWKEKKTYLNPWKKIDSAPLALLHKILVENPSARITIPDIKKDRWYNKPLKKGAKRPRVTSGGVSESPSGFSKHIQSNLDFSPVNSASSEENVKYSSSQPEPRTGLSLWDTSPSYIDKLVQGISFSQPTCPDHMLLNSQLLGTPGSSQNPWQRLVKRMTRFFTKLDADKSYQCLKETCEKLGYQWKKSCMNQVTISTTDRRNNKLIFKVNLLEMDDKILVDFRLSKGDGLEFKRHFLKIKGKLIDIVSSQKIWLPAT

[10] = molecular target: Maternal embryonic leucine zipper kinase (Homo sapiens) (UniProt Q14680); experiment: Inhibition of MELK assessed as residual activity at 0.1 uM by Cherenkov counting relative to control in presence of 50 uM ATP
Chain of Maternal embryonic leucine zipper kinase (Homo sapiens) (Q14680 whole entry, looked up): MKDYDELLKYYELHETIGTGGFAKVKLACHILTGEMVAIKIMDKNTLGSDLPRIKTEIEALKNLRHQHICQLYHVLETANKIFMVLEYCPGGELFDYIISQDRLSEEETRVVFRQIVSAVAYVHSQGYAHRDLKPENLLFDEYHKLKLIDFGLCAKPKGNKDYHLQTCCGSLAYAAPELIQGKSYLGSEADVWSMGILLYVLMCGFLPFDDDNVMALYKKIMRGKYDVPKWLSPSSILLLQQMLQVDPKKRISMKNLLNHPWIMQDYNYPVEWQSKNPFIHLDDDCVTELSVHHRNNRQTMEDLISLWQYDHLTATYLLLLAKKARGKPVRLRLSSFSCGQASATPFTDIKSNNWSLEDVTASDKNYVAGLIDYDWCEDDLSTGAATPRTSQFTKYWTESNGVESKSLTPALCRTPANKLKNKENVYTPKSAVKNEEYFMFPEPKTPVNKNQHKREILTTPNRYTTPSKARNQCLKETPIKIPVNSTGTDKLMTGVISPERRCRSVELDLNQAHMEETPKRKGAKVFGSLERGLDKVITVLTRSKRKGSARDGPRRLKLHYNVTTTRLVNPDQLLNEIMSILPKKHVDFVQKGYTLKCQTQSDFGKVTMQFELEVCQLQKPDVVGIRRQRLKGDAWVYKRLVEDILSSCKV
Outline: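 Single-concentration selectivity screen at 0.1 μM against a panel of 76 protein kinases. Each kinase was run at an ATP level approximating its Km for ATP. Output is mean residual activity as % of the control assay without compound, n = 3 ± SD.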

[11] = molecular target: Casein kinase I isoform delta (Rattus norvegicus, UniProt Q06486); experiment: Inhibition of GST-fused rat CK1delta by Cherenkov counting in presence of 20 uM ATP
Chain of Casein kinase I isoform delta (Q06486 whole entry, the tested form may be a part, canonical isoform): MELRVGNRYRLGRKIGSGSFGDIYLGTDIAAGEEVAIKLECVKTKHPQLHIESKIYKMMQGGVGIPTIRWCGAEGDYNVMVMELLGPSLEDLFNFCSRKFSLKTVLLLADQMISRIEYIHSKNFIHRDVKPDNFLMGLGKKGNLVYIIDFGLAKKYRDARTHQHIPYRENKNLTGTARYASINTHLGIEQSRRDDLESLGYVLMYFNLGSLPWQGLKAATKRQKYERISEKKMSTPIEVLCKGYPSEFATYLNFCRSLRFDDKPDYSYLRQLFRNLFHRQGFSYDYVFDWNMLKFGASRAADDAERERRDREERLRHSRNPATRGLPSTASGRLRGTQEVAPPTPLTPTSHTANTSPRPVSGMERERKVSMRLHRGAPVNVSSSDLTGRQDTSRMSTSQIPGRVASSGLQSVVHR

[12] = molecular target: Mitogen-activated protein kinase 12 (Homo sapiens) (UniProt P53778); experiment: Inhibition of p38-gamma assessed as residual activity at 0.1 uM by Cherenkov counting relative to control; outline: as §1
Chain of Mitogen-activated protein kinase 12 (Homo sapiens) (P53778 whole entry): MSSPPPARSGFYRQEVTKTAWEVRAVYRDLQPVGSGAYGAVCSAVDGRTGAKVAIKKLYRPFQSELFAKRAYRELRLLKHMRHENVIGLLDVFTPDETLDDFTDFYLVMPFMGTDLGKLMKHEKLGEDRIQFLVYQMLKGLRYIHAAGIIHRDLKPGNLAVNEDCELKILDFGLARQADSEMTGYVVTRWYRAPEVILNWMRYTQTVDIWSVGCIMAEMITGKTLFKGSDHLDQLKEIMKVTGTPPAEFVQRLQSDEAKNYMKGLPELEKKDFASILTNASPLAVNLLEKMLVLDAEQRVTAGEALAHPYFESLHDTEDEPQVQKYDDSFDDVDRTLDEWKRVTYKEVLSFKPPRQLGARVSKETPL

[13] = molecular target: Tyrosine-protein kinase CSK (Homo sapiens) (UniProt P41240); experiment: Inhibition of CSK assessed as residual activity at 10 uM by Cherenkov counting relative to control in presence of 20 uM ATP
Chain of Tyrosine-protein kinase CSK (Homo sapiens) (P41240 2-450 limits assumed): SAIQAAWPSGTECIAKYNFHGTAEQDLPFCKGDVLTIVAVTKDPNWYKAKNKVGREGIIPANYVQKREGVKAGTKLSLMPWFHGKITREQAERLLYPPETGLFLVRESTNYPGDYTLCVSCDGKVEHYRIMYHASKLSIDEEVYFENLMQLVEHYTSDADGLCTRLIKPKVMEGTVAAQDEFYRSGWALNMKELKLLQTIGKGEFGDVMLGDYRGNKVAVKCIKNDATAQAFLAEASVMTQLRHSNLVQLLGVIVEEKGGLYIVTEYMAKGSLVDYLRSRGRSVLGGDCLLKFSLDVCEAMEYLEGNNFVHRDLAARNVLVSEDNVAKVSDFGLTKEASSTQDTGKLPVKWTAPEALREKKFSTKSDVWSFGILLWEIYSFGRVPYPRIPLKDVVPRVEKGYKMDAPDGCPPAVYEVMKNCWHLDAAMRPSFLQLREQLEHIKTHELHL
Outline: (§3)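 Single-point profiling at 10 µM in a panel of 78 protein kinases. Kinase activity is expressed as a percentage relative to control assays without compound.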

[14] = molecular target: Ribosomal protein S6 kinase alpha-1 (Homo sapiens) (UniProt Q15418); experiment: Inhibition of RSK1 assessed as residual activity at 10 uM by Cherenkov counting relative to control
Outline: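 Single-concentration profiling at 10 μM in a 78-kinase panel. Kinase activity is expressed as a percentage of control assays run without compound.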

[15] = molecular target: Dual specificity mitogen-activated protein kinase kinase 1 (Homo sapiens) (UniProt Q02750); experiment: Inhibition of MKK1 assessed as residual activity at 10 uM by Cherenkov counting relative to control in presence of 5 uM ATP
[16] = molecular target: Aurora kinase C (Homo sapiens) (UniProt Q9UQB9); experiment: Inhibition of Aurora C assessed as residual activity at 10 uM by Cherenkov counting relative to control; outline: as §3
Chain of Aurora kinase C (Homo sapiens) (Q9UQB9 whole entry): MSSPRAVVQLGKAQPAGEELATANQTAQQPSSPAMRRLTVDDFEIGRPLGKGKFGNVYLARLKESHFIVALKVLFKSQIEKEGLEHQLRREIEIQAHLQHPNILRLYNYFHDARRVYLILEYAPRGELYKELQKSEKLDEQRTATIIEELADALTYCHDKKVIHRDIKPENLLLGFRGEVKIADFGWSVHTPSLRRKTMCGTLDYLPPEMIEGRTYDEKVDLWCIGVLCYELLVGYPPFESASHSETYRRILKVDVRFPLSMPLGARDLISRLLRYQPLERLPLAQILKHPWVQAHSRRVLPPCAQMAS

[17] = molecular target: Ribosomal protein S6 kinase alpha-5 (Homo sapiens) (UniProt O75582); experiment: Inhibition of MSK1 assessed as residual activity at 10 uM by Cherenkov counting relative to control in presence of 20 uM ATP
[18] = molecular target: Glycogen synthase kinase-3 beta (Homo sapiens) (UniProt P49841); experiment: Inhibition of GSK3-beta assessed as residual activity at 10 uM by Cherenkov counting relative to control in presence of 5 uM ATP; outline: as §3
Chain of Glycogen synthase kinase-3 beta (Homo sapiens) (P49841 whole entry, looked up): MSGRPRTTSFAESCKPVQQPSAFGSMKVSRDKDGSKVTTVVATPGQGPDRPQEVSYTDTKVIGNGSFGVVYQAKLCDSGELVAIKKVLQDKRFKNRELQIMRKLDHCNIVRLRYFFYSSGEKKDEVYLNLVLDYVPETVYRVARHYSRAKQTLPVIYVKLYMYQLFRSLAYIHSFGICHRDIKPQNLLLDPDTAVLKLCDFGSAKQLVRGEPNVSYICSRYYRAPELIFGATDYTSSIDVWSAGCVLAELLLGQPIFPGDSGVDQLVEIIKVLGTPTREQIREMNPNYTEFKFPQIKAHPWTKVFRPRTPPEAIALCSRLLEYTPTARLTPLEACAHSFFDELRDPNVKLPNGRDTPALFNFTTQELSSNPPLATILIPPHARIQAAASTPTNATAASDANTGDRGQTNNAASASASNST

Chain of Mitogen-activated protein kinase 11 (Homo sapiens) (Q15759 whole entry): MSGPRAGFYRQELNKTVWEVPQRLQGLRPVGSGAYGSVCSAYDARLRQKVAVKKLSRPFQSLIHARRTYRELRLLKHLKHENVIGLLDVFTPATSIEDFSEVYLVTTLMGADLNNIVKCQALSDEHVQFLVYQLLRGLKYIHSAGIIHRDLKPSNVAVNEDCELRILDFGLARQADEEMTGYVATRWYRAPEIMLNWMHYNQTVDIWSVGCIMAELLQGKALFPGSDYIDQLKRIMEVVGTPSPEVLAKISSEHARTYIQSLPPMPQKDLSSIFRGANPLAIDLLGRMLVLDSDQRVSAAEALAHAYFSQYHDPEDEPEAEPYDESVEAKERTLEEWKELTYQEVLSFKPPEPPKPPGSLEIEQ

| inhibition [1] | Activity [2] | Activity [3] | Activity [4] | Activity [5] | Activity [6] | Activity [7] | Activity [8] | Activity [9] | Activity [10] | IC50 [11] | Activity [12] | Activity [13] | Activity [14] | Activity [15] | Activity [16] | Activity [17] | Activity [18] | Structure (SMILES) |
| --- | --- | --- | --- | --- | --- | --- | --- | --- | --- | --- | --- | --- | --- | --- | --- | --- | --- | --- |
| 83% | 86% | 81% | 79% | 91% | 3% | 94% | 95% | 80% | 81% | 5 nM | 84% | – | – | – | – | – | – | COc1ccc(/C=C/C(=O)Nc2cc(-c3[nH]c(SC)nc3-c3ccc(F)cc3)ccn2)c(OC)c1 |
| 54% | 86% | 88% | 83% | 93% | 5% | 95% | 96% | 88% | 92% | 11 nM | 97% | – | – | – | – | – | – | COc1ccc(/C=C/C(=O)Nc2cc(-c3[nH]c([S+](C)[O-])nc3-c3ccc(F)cc3)ccn2)c(OC)c1 (configuration not stated) |
| – | – | – | – | – | – | – | – | – | – | 230 nM | – | 87% | 79% | 76% | 110% | 95% | 75% | CC(C)c1onc(-c2ccc(F)cc2)c1-c1ccncc1 |
| – | – | – | – | – | – | – | – | – | – | – | – | 95% | 83% | 88% | 35% | 113% | 85% | CC(C)c1noc(-c2ccc(F)cc2)c1-c1ccncc1 |
